Results reported in ChEMBL document CHEMBL1130137, “Substituted (pyridylmethoxy)naphthalenes as potent and orally active 5-lipoxygenase inhibitors; synthesis, biological profile, and pharmacokinetics of L-739,010” (J Med Chem, 1997).

Legend:
Homo sapiens [1] = species: Homo sapiens; assay: Compound was evaluated for production of leukotriene B4 in human whole blood (HWB) activated with ionophore A-23187.; assay type: functional
Summary of the method: (§1)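 LTB4 generation triggered by Ca2+ ionophore A23187 in human peripheral blood polymorphonuclear leukocytes or in human whole blood; inhibitor potency expressed as IC50 (nM).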

Canis familiaris [2] = assay: Ex Vivo generation of LTB4 by whole blood stimulated with calcium ionophore A-23187 in anesthetized dogs; assay type: functional, Canis lupus familiaris
Summary of the method: (§2)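 Anesthetized dogs receiving iv infusion (µg/kg/min, dose-ranging). Baseline urinary LTE4 excretion measured over 5-7 h after infusion start; ex vivo LTB4 generation by whole blood stimulated with calcium ionophore A23187. ED50 in µg/kg/min.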

Canis familiaris [3] = species: Canis familiaris; assay: Inhibition of urinary LTE4 levels in dogs; assay type: functional, Canis lupus familiaris, Urine; summary of the method: as §2
Rattus norvegicus [4] = species: Rattus norvegicus; assay: Inhibition of LTB4 levels in rat pleural exudates; assay type: functional
Summary of the method: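 Rat pleurisy: carrageenan injected into the pleural cavity, followed 16-20 h later by ionophore A23187; LTB4 measured in pleural exudate 6 h after oral dosing; ED50 derived.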

Ovis aries = assay: Compound was tested for inhibition of Ascaris -induced bronchoconstriction in sheep at 2.5 ug/kg intravenous administration; assay type: functional
Summary of the method: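 Conscious allergic sheep (n = 4) received an iv bolus of 0.2 mg/kg and then a constant iv infusion of 2.5 µg/kg/min before Ascaris antigen challenge. Percent inhibition was scored separately for the early-phase and late-phase bronchoconstriction.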

[5] = Compound was tested for inhibition of Ascaris -induced bronchoconstriction in squirrel monkeys; assay type: functional
Rattus norvegicus [6] = assay: compound was tested for inhibition of ovalbumin- induced dyspnea in inbred hyperreactive rats at 0.5 mg/kg; assay type: functional
[7] = molecular target: T1, Polyunsaturated fatty acid 5-lipoxygenase (Homo sapiens, UniProt P09917); assay: Inhibition of oxidation of arachidonic acid by human 5-Lipoxygenase using spectrophotometric assay; assay type: functional
T1 sequence (P09917 whole entry): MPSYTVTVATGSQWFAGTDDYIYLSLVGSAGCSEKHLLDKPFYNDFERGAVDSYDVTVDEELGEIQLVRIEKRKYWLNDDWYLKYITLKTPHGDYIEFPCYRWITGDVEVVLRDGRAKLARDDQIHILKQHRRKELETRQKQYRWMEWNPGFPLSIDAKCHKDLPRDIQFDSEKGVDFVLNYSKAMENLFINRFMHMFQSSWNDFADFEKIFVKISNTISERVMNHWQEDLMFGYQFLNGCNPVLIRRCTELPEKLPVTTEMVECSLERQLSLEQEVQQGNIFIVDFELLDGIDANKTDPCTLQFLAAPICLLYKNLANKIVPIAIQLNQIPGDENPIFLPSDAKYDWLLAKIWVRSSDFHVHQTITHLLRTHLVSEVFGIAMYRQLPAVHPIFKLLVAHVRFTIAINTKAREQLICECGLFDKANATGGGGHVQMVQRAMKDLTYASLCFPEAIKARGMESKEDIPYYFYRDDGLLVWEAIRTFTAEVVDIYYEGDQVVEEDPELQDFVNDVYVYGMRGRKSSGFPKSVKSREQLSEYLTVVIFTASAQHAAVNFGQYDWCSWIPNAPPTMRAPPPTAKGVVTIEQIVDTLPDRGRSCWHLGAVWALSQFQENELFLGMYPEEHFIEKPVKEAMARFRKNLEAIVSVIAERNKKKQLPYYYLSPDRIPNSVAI
Summary of the method: (§3)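 Soluble extracts of Sf9 insect cells overexpressing human 5-LO; arachidonic acid oxidation followed spectrophotometrically as 5-H(P)ETE production; IC50 values.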

Homo sapiens [8] = species: Homo sapiens; assay: Compound was evaluated for production of leukotriene B4 in Ca+2 -ionophore -activated human polymorphonuclear (HPMN) leukocytes.; assay type: functional; summary of the method: as §1
[9] = Plasma half-life in dogs in the presence of PEG 400/water(3:1); assay type: ADME, organism-based, Canis lupus familiaris; conditions: dog
Summary of the method: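 Dog PK: free base given iv in PEG-400/water (3:1); plasma levels followed and half-life estimated from the intravenous administration.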

[10] = Plasma half-life in rats in the presence of PEG 400/water(3:1); assay type: ADME, organism-based; conditions: rat
[11] = Maximum concentration of unchanged drug in rat plasma in the period 0-24 hr after dosing; assay type: ADME, organism-based
Summary of the method: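 Rats dosed orally as HCl salt in 0.5% methocel suspension (10 mL/kg); jugular blood drawn before dosing and 0.5, 1, 2, 4, 6, 8, 10, 24 h after. Plasma deproteinized with equal volume acetonitrile; parent drug measured by reverse-phase HPLC peak area against standard curves from spiked rat plasma.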

[12] = Bioavailability in rat (Sprague-Dawley) (male); assay type: ADME, organism-based; conditions: in vivo
Summary of the method: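 Oral dosing as HCl salt in 0.5% methocel suspension at 20 mg/kg (10 mL/kg); iv dosing of free base in PEG-400/water (3:1) at 5 mg/kg into jugular vein. Serial jugular blood to 24 h; plasma protein precipitated with acetonitrile, parent quantified by reverse-phase HPLC against spiked-plasma standards. F = (AUCpo × dose_iv)/(AUCiv × dose_po) × 100, over 0-24 h.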

[13] = molecular target: T1, Polyunsaturated fatty acid 5-lipoxygenase; assay: Compound was evaluated for the potency to inhibit oxidation of arachidonic acid by human recombinant 5-Lipoxygenase using a spectrophotometric assay; assay type: functional; summary of the method: as §3

| SMILES | IC50 (Homo sapiens [1]) [nM] | IC50 [7] [nM] | IC50 (Homo sapiens [8]) [nM] | further results |
| --- | --- | --- | --- | --- |
| CC(c1cc2ccccc2s1)N(O)C(N)=O (stereo not given) [ZILEUTON] | 2000 | – | – | – |
| CC(C)(C)Sc1c(CC(C)(C)C(=O)O)n(Cc2ccc(Cl)cc2)c2ccc(OCc3ccc4ccccc4n3)cc12 [QUIFLAPON] | – | – | – | ED50 (Canis familiaris [2]): 0.5 µg/min/kg; ED50 (Canis familiaris [3]): 1 µg/min/kg; ED50 (Rattus norvegicus [4]): 0.15 mg/kg; inhibition in vivo at 0.0025 mg/kg (Ovis aries): > 75%; Inhibition [5]: 71%; inhibition in vivo at 0.5 mg/kg (Rattus norvegicus [6]): 56% |
| N#Cc1cc(-c2ccoc2)c2ccc(OCc3ccc4ccc(C5(O)CCOCC5)cc4n3)cc2c1 | – | 1000 | 44 | – |
| N#Cc1cc(-c2ccoc2)c2ccc(OCc3cccc(C4(O)CC5COC(C4)O5)n3)cc2c1 (stereo not given) | 42 | 20 | 1.6 | half-life [9]: 16 h; half-life [10]: 5 h; ED50 (Canis familiaris [2]): 0.45 µg/min/kg; ED50 (Canis familiaris [3]): 0.23 µg/min/kg; ED50 (Rattus norvegicus [4]): 0.3 mg/kg; inhibition in vivo at 0.0025 mg/kg (Ovis aries): 50%; Inhibition [5]: 53%; inhibition in vivo at 0.5 mg/kg (Rattus norvegicus [6]): 60% |
| N#Cc1cc(-c2ccoc2)c2ccc(OCc3csc(C4(O)CCOCC4)n3)cc2c1 | 300 | 160 | 9 | – |
| N#Cc1cc(-c2ccoc2)c2ccc(OCc3cc(C4(O)CCOCC4)ccn3)cc2c1 | 50 | 70 | 3.5 | – |
| N#Cc1cc(-c2ccoc2)c2ccc(OCc3cccc(C4(O)CCOCC4)c3)cc2c1 | – | – | – | Cmax [11]: 1000 nM; bioavailability [12]: < 5% |
| N#Cc1cc(-c2ccoc2)c2ccc(OCc3cccc(C4(O)CCOCC4)n3)cc2c1 | 30 | – | 0.6 | IC50 [13]: 15 nM |
| N#Cc1cc(-c2ccoc2)c2ccc(OCc3ccnc(C4(O)CCOCC4)c3)cc2c1 | 250 | – | 5 | IC50 [13]: 350 nM |
| N#Cc1cc(-c2ccoc2)c2ccc(COc3cccc(C4(O)CC5COC(C4)O5)n3)cc2c1 (stereo not given) | 67 | 80 | 3.1 | – |
| N#Cc1cc(-c2ccoc2)c2ccc(OCc3cncc(C4(O)CCOCC4)c3)cc2c1 | 100 | 100 | 10 | – |
